Measured values reported in ChEMBL document CHEMBL1649418, “Pyrimidine derivatives as potent and selective A3 adenosine receptor antagonists” (J Med Chem, 2011).

Legend:
Format in all cases: cell-based
[1] = biological target: T1, Adenosine receptor A1 (Homo sapiens) (UniProt P30542); experiment: Displacement of [3H]DPCPX from human adenosine A1 receptor expressed in CHO cells at 0.1 uM by liquid scintillation counting
T1 sequence (whole entry): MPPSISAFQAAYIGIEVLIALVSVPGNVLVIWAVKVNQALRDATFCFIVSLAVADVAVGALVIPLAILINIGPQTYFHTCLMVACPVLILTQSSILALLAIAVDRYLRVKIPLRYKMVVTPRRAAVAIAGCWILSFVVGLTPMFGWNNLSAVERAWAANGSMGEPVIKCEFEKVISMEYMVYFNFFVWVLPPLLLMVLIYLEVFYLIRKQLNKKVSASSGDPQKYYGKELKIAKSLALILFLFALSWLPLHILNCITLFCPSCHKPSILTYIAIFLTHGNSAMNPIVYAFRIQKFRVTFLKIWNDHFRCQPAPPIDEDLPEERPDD
In short: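 Transfected CHO cell membranes (15 μg) were incubated with [3H]DPCPX at 25 °C for 60 min, with six test concentrations from 0.1 nM to 1 μM. Nonspecific binding was defined with 10 μM R-PIA. Filters were washed four times with ice-cold buffer before scintillation counting. Ki (Cheng–Prusoff) is mean ± SEM, n=3; % displacement at 0.1 μM is n=2.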

Adenosine receptor A2a = Adenosine receptor A2a (Homo sapiens, UniProt P29274); experiment: Displacement of [3H][…] from human adenosine A2A receptor expressed in human HeLa cells at 0.1 uM by liquid scintillation counting
Chain of Adenosine receptor A2a (P29274 whole entry): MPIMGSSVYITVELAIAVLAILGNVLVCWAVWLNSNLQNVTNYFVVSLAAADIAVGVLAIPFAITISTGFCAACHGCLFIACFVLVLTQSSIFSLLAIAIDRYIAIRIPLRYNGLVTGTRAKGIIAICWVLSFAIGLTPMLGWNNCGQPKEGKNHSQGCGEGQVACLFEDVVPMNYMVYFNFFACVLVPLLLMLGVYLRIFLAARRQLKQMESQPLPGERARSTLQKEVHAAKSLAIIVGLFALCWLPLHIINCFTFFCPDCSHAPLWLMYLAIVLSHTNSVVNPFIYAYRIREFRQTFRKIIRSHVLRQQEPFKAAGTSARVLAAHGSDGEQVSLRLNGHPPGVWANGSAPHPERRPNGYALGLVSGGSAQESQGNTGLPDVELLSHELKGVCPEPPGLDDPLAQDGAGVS
In short: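 Nonspecific binding was defined with 50 μM NECA. Filters were washed four times with ice-cold buffer, then counted by scintillation. Ki (Cheng–Prusoff) is mean ± SEM, n=3; % displacement at 0.1 μM is n=2.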

[2] = biological target: T2, Adenosine receptor A2b (Homo sapiens) (UniProt P29275); experiment: Displacement of [3H]DPCPX from human adenosine A2B receptor expressed in HEK293 cells at 0.1 uM by liquid scintillation counting
T2 sequence (whole entry): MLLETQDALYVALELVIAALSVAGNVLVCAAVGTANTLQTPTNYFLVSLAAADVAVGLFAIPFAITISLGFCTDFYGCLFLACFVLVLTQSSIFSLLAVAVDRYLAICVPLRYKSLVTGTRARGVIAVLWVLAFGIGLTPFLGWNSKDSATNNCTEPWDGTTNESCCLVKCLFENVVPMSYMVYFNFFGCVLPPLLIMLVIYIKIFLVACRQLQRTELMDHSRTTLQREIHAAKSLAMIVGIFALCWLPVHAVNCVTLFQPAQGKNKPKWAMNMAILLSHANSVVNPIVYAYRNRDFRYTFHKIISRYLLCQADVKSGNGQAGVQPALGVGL
In short: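 HEK-293 membranes (18 μg) were incubated with [3H]DPCPX (35 nM) at 25 °C for 30 min, with six concentrations from 0.1 nM to 1 μM. Nonspecific binding was defined with 400 μM NECA. Filters were washed six times with ice-cold buffer and counted by scintillation. Ki (Cheng–Prusoff) is mean ± SEM, n=3; % displacement at 0.1 μM is n=2.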

[3] = biological target: T3, Adenosine receptor A3 (Homo sapiens) (UniProt P0DMS8); experiment: Displacement of [3H]NECA from human adenosine A3 receptor expressed in human HeLa cells at 0.1 uM by liquid scintillation counting
T3 sequence (whole entry): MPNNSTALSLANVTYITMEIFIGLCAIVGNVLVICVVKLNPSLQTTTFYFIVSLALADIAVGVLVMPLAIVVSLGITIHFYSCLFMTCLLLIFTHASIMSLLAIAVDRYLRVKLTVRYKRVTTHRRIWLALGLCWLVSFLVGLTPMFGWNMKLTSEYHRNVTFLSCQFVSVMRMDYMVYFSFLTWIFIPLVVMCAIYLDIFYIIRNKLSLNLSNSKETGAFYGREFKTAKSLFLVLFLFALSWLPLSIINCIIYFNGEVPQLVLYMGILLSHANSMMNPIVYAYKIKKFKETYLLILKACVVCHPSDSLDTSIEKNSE
In short: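 HeLa membranes (90 μg) carrying hA3AR were incubated with [3H]NECA (30 nM) at 25 °C for 180 min, with six concentrations from 0.1 nM to 1 μM. Nonspecific binding was defined with 100 μM R-PIA. Filters were washed six times and counted by scintillation. Ki (Cheng–Prusoff) is mean ± SEM, n=3; % displacement at 0.1 μM is n=2.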

Adenosine receptor A3 = biological target: T4, Adenosine receptor A3 (Homo sapiens, UniProt P0DMS8); experiment: Displacement of [3H]NECA from human adenosine A3 receptor expressed in human HeLa cells by liquid scintillation counting
T4 sequence (P0DMS8 whole entry): T3 sequence (whole entry)
In short: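 HeLa membranes (90 μg) carrying hA3AR were incubated with [3H]NECA (30 nM) at 25 °C for 180 min, with six concentrations from 0.1 nM to 1 μM. Nonspecific binding was defined with 100 μM R-PIA. Filters were washed six times and counted by scintillation.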

inhibition [1]	inhibition (Adenosine receptor A2a)	inhibition [2]	inhibition [3]	Ki (Adenosine receptor A3; read-out: Ki)	Ki (Adenosine receptor A3; read-out: pKi (converted))	SMILES
1%	3%	1%	17%			CCCC(=O)Nc1nc(-c2ccc(Cl)cc2)cc(-c2ccc(Cl)cc2)n1
1%	14%	1%		24.1 nM		COc1ccccc1-c1cc(NC(C)=O)nc(-c2ccccc2OC)n1
3%	14%	3%	17%			CCC(=O)Nc1nc(-c2ccc(OC)cc2OC)cc(-c2ccc(OC)cc2OC)n1
4%	10%	1%	2%			COc1ccccc1-c1cc(-c2ccccc2OC)nc(NC(C)=O)n1
3%	7%	2%	3%			CCCC(=O)Nc1nc(-c2ccc(SC)cc2)cc(-c2ccc(SC)cc2)n1
2%	1%	8%	13%			CCC(=O)Nc1nc(-c2ccc(OC)cc2)cc(-c2ccc(OC)cc2)n1
14%	16%	15%	1%			CCCC(=O)Nc1nc(-c2ccc(OC)cc2OC)cc(-c2ccc(OC)cc2OC)n1
6%	14%	8%		11.3 nM		CCC(=O)Nc1cc(-c2ccc(OC)cc2OC)nc(-c2ccc(OC)cc2OC)n1
1%	1%	4%		56.3 nM	257 nM	COc1ccc(-c2cc(NC(=O)C3CCCCC3)nc(-c3ccc(OC)cc3OC)n2)c(OC)c1
18%	12%	14%		10.2 nM		CCCC(=O)Nc1cc(-c2ccc(OC)cc2OC)nc(-c2ccc(OC)cc2OC)n1
18%	1%	1%		15.9 nM		COc1ccc(-c2cc(NC(=O)C(C)C)nc(-c3ccc(OC)cc3OC)n2)c(OC)c1
1%	2%	2%		52.4 nM		CCC(CC)C(=O)Nc1cc(-c2ccc(OC)cc2OC)nc(-c2ccc(OC)cc2OC)n1

The next lines start with the compound.

SMILES	inhibition [1]	inhibition (Adenosine receptor A2a)	inhibition [2]	inhibition [3]	Ki (Adenosine receptor A3; read-out: Ki)	Ki (Adenosine receptor A3; read-out: pKi (converted))
CC(=O)Nc1nc(-c2ccc(Cl)cc2)cc(-c2ccc(Cl)cc2)n1	2%	2%	1%	1%		
CCCC(=O)Nc1cc(-c2ccc(C(C)=O)cc2)nc(-c2ccc(C(C)=O)cc2)n1	2%	1%	1%		133 nM	
CC(=O)Nc1nc(-c2ccc(C(F)(F)F)cc2)cc(-c2ccc(C(F)(F)F)cc2)n1	2%	1%	2%	10%		
CCCC(=O)Nc1nc(-c2ccc(C(F)(F)F)cc2)cc(-c2ccc(C(F)(F)F)cc2)n1	1%	2%	13%	2%		
CCC(=O)Nc1nc(-c2ccc(C)cc2)cc(-c2ccc(C)cc2)n1	1%	1%	3%		157 nM	
CCCC(=O)Nc1cc(/C=C/c2ccccc2)nc(/C=C/c2ccccc2)n1	1%	1%	8%	25%		
CC(=O)Nc1cc(-c2ccc(Cl)cc2)nc(-c2ccc(Cl)cc2)n1	1%	10%	1%		63.3 nM	
CCC(=O)Nc1nc(-c2ccc(Cl)cc2)cc(-c2ccc(Cl)cc2)n1	1%	11%	2%	14%		
CCC(=O)Nc1nc(-c2ccco2)cc(-c2ccco2)n1	24%	15%	21%		1900 nM	
CC(=O)Nc1cc(/C=C/c2ccccc2)nc(/C=C/c2ccccc2)n1	1%	13%	1%		15.6 nM	
CCC(=O)Nc1nc(-c2cccs2)cc(-c2cccs2)n1	24%	25%	2%	21%		
CC(=O)Nc1nc(-c2cccs2)cc(-c2cccs2)n1	2%	5%	3%	21%		
CSc1ccc(-c2cc(NC(C)=O)nc(-c3ccc(SC)cc3)n2)cc1	1%	1%	2%		71.3 nM	
CCC(=O)Nc1cc(/C=C/c2ccccc2)nc(/C=C/c2ccccc2)n1	17%	2%	2%		46.9 nM	
CC(=O)Nc1cc(-c2ccc(C(F)(F)F)cc2)nc(-c2ccc(C(F)(F)F)cc2)n1	1%	1%	1%		126 nM	
CC(=O)Nc1cc(-c2ccc(C(C)=O)cc2)nc(-c2ccc(C(C)=O)cc2)n1	10%	13%	16%		25.2 nM	
CC(=O)Nc1nc(-c2ccc(C)cc2)cc(-c2ccc(C)cc2)n1	3%	6%	3%		47.3 nM	
CCCC(=O)Nc1cc(-c2ccc(C)cc2)nc(-c2ccc(C)cc2)n1	16%	2%	3%		59 nM	
CCC(=O)Nc1cc(-c2ccc(C(C)=O)cc2)nc(-c2ccc(C(C)=O)cc2)n1	1%	1%	2%		43.9 nM	
CCC(CC)C(=O)Nc1cc(-c2ccc(OC)cc2)nc(-c2ccc(OC)cc2)n1	3%	6%	8%		58.1 nM	
CCC(=O)Nc1cc(-c2ccc(SC)cc2)nc(-c2ccc(SC)cc2)n1	1%	1%	3%		43.6 nM	
COc1ccc(-c2cc(NC(=O)C3CCCCC3)nc(-c3ccc(OC)cc3)n2)cc1	5%	1%	1%		32.1 nM	
COc1ccc(-c2cc(NC(=O)C(C)C)nc(-c3ccc(OC)cc3)n2)cc1	5%	1%	3%		12.2 nM	
CC(=O)Nc1nc(-c2ccc3c(c2)OCO3)cc(-c2ccc3c(c2)OCO3)n1	1%	15%	1%		101 nM	
COc1ccc(-c2cc(NC(C)=O)nc(-c3ccc(OC)cc3)n2)cc1	1%	10%	4%			
CCC(=O)Nc1nc(/C=C/c2ccccc2)cc(/C=C/c2ccccc2)n1	1%	1%	1%		142 nM	
CCCC(=O)Nc1cc(-c2ccc(Cl)cc2)nc(-c2ccc(Cl)cc2)n1	16%	21%	1%		103 nM	
